A number with no mark means an inactive call. Results filed as inconclusive are left out. The source made the active and inactive calls.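 How the source made its calls, unless noted: active means RAM network inhibition above 8.4% in each of two replicates, 3 SD over the compound average; inconclusive means above 8.4% inhibition in only one replicate; inactive means 8.4% inhibition or less in each replicate.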
Tests used:
[1] = S. cerevisiae growth inhibition in permissive medium (OD615), pilot counter-assay for S. cerevisiae lifespan shortening project, permissive growth control (AID 705;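 active means growth inhibition above 25% in both replicates, a cutoff set 3 SD above the mean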); conditions: OD615, 24 h, at 10 µM, stronger effect = higher value
Procedure, shortened: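 assay system = Saccharomyces cerevisiae strain carrying genetically modified DeaD replicative-lifespan system | technique = absorbance (optical density) at 615 nm | buffer or medium = permissive raffinose/galactose medium | timing = cells pre-grown 4 h, then 24 h compound exposure, 30 °C humidified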

[2] = S. cerevisiae growth inhibition in restrictive medium, OD615, pilot screen, restrictive growth control, yeast lifespan reduction project (AID 706;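 active means growth inhibition above a set limit, 3 SD over mean compound inhibition, in both replicates, cut at about 43% in these data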;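 further: modified DeaD lifespan yeast strain shifted to restrictive glucose medium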); conditions: OD615, 48 h, at 10 µM, stronger effect = higher value
Procedure, shortened: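 System: modified S. cerevisiae. Buffer or medium: CSMM-D glucose medium. Incubation: 4 h pre-growth plus 48 h compound exposure, 30 °C. Detection: absorbance (optical density) measured at 615 nm.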

[3] = doxorubicin toxicity protection in MRP-1 cells – H69AR cells, CellTiter-Glo, duplicate, MRP-1 activator project, pilot screen (AID 807;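 active means viability increase at or above a cutoff of the median across tested compounds plus 3 SD, cut at about 8.5% in these data, passing the limit was not always enough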;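 further: compound pretreatment 18-22 h then 72 h combined with doxorubicin; 0% = doxorubicin alone and 100% = vehicle without doxorubicin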); conditions: H69AR viability with doxorubicin, CellTiter-Glo luminescence; at 10 µM; stronger effect = higher value
[4] = viability of HCT116 without oncogenic beta-catenin – human colon tumor cells, pilot screen (AID 823;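 active means cell viability at or below a set limit in both duplicate runs, the limit being the all-compound median minus 4 SD, cut at about 23% in these data, passing the limit was not always enough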;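 further: 0% = wells killed by 20 µM Hyamine and 100% = untreated DMSO cell wells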); conditions: HCT116 beta-catenin knockout viability, CellTiter-Glo, 60 h; at 10 µM; stronger effect = lower value
[5] = viability of PTEN-null HCT116 cells – cell-based, HCT116 clonal line, CellTiter-Glo, pilot screen (AID 824;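 active means viability at or below 27.92% in each of two runs, the all-compound median minus 4 SD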;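 further: 0% = 20 µM Hyamine control and 100% = vehicle cell control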); conditions: HCT116 PTEN-deleted viability, 60 h, at 10 µM, stronger effect = lower value
[6] = RAM pathway blockade in budding yeast – dse1pr::URA3 reporter, 5-FOA selection, pilot screen (AID 869;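 active means inhibition over a set limit, the all-compound mean plus 3 SD, in both replicate runs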;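 further: 0% = DMSO wells with no growth and 100% = 10 µM 1-NA-PP1 with full growth; RAM network block rescues cells from 5-FOA so hits raise OD615 growth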); conditions: S. cerevisiae dse1pr::URA3 5-FOA growth, OD615, 2 d; at 10 µM; stronger effect = higher value; strain carries analog-sensitive mutant Cbk1 kinase
[7] = RAM signaling pathway blockade in yeast – S. cerevisiae, Pdr1DBD-CYC8 efflux-inhibited sensitized strain, primary screen (AID 1298);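 further: 0% = DMSO untreated cells without growth and 100% = 10 µM 1-NA-PP1 full growth; higher means more yeast growth rescued from 5-FOA killing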; conditions: S. cerevisiae cbk1-as DSE1-URA3 strain, 5-FOA growth OD615, 2 d; at 50 µM; stronger effect = higher value

Structure (SMILES)	growth inhibition [1] [%]	growth inhibition [2] [%]	viability increase [3] [%]	viability [4]	viability [5]	inhibition [6] [%]	RAM network inhibition [7] [%]
Cc1c(C#N)c2ccccc2n1CC(=O)NCCc1c[nH]c2ccccc12	-12.2	5.17	-6.08	52.7%	64.3%	3.73	8.41
CCOC(=O)CNC(=O)c1c2c(nc3ccccc13)CCCC2	-6.83	-1.75	-5.37	95.4%	88.2%	2.68	5.74
COC(=O)c1c(NC(=O)CCCC(=O)O)sc(C)c1C	-6.98	3.54	-3.07	91.8%	87.9%	0.305	3.63
COc1ccccc1N(C(=O)NCc1ccccc1)C1=NCC(C)S1 (configuration not stated)	-16	-11.9	-3.44	93.4%	89.2%	2.22	7.42
Cc1cc(C)cc(NC(=O)CSc2nc3c(c(=O)n2C)SC(C)C3)c1 (configuration not stated)	-2.6	2.95	-2.79	89.3%	92%	2.04	6.37
CCOc1ccccc1Nc1nnc(C)c(=O)[nH]1	-5.5	5.76	-0.35	105%	99.3%	0.56	3.65
CN1CCN(S(=O)(=O)c2cccc(S(=O)(=O)c3ccc(Cl)c(Cl)c3)c2)CC1	-1.71	-7.33	-2.58	91.1%	83.7%	0.59	4.5
COc1ccc(OCC(=O)Nc2ccccc2OC)cc1	11.4	7.31	-4.87	105%	101%	0.82	-2.32
CC1CCC(NC(=O)Cn2cc3c(n2)CCCC3)CC1 (configuration not stated)	-4.87	-6.18	1.57	110%	103%	-0.485	0.23
CCOc1ccc(NC(=O)c2ccc(S(=O)(=O)N(C)C)cc2)cc1	-12.8	-7.66	0.26	102%	92.4%	1.32	1.71
Cc1cc(C)cc(NC(=O)CSc2nnc(-c3ccccc3)n2N)c1	5.25	7.08	-3.11	98.1%	97.1%	2.74	4.66
COc1ccc(C(=O)N2CCN(c3ccc(C)c(C)c3)CC2)cc1OC	-6.27	-4.04	-0.89	99.5%	92%	0.21	2.55
O=C(O)c1ccccc1C(=O)NCc1ccccc1	-7.18	-15.6	1.13	99.3%	100%	0.27	1.13
COc1ccc(OC)c2sc(NC(=O)c3ccc(Cl)s3)nc12	-16.4	-10.6	-3.79	22% (active)	13.8% (active)	3.47	5.85
O=C(O)CC1(Cc2nc(-c3cccs3)no2)CCCC1	5.79	0.06	0.13	96.1%	94.6%	0.35	-0.58
CCCN1CCN(C(=O)Cn2ncc3ccccc32)CC1	-12.4	-16.9	-2.31	100%	98.2%	1.26	3.84
O=C(CC1Oc2ccccc2NC1=O)NC1CCCC1 (configuration not stated)	1.69	2.71	0.05	103%	102%	1.33	0.1
O=C(CSc1nc2c([nH]c3ccccc32)c(=O)n1-c1cccc(Cl)c1)N1CCOCC1	-16.6	-12.8	-3.3	79.6%	79.9%	1.64	3.01

Structure (SMILES)	growth inhibition [1] [%]	growth inhibition [2] [%]	viability increase [3] [%]	viability [4]	viability [5]	inhibition [6] [%]	RAM network inhibition [7] [%]
COc1ccc(C2NC(=O)NC(O)(C(F)(F)F)C2C(=O)c2ccc(C)cc2)cc1 (configuration not stated)	6.2	-7.89	-2.35	100%	95.1%	0.56	-1.03
O=c1cc(CO)oc(C(Nc2ccccn2)c2ccccc2F)c1O (configuration not stated)	-10.6	-4.86	-5.64	106%	93.3%	0.95	2.91
Cn1c(C(=O)NC2CCCC2)cc2c(=O)n(C)c3ccccc3c21	-12.6	3.59	-2.84	84.3%	87.4%	1.21	7.72
CC1=C(C(=O)OC2CCCCC2)C(c2ccco2)n2ncnc2N1 (configuration not stated)	-9.02	4.91	-1.43	90.7%	88.8%	1.47	5.64
O=C(NCCc1csc(-c2cccnc2)n1)c1cccs1	1.53	4.78	-0.87	103%	106%	1.27	0.68
Cc1ccc(C)c(N2CCN(C(=O)CCS(=O)(=O)c3cccc4nonc34)CC2)c1	-16.3	-12.5	-5.38	88.8%	91.8%	1.31	6.07
CC(C)CCn1c(SCC(N)=O)nc2c1c(=O)n(C)c(=O)n2C	-11.8	-14.9	0.12	103%	102%	-0.76	2
COc1c(Cl)ccc(Cl)c1C(=O)OCC(=O)O	-7.06	-27.7	-2.73	86%	86.9%	1.39	4.54
CCc1ccccc1N1CC23C=CC(O2)C(C(=O)OCC(C)C)C3C1=O (configuration not stated)	-14.3	-12.6	-0.48	93.7%	89.6%	0.385	0.42
COc1cccc(C(=O)Nc2ccc(S(=O)(=O)Nc3onc(C)c3C)cc2)c1	-9.3	-14.8	0.25	96.1%	97.9%	1.99	7.93
O=C(COC(=O)c1cnccn1)c1ccc(Br)cc1	-9.27	-14.4	0.41	101%	96.7%	1.94	2.72
COc1ccccc1N(CC(=O)Nc1ccc2c(c1)OCO2)S(=O)(=O)c1ccccc1	-5.44	-18.2	-0.47	73.7%	84%	0.8	8.21
O=S(=O)(NC1c2cccc3cccc(c23)C1N1CCNCC1)c1ccccc1 (configuration not stated)	-10.4	-14.2	-5.27	68%	74.8%	1.62	2.72
COc1cccc(C(=O)Nc2ccc3nc(N4CCN(c5ncccn5)CC4)cc(C)c3c2)c1OC	12	-8.24	-5.36	9.73% (active)	12.8% (active)	0.73	4.05
COc1ccc(COC(=O)C2=C(C)NC(=O)NC2c2ccc(O)c(OC)c2)cc1 (configuration not stated)	-12	-17.8	3.03	93.1%	89.2%	0.34	1.52
O=c1[nH]c(NC2CCCCC2)nnc1Cc1ccccc1	-10	-5.11	0.04	102%	97.6%	2.53	1.52
CCOC(=O)N1CCN(C(=O)CSc2nc3c(cnn3-c3ccccc3)c(=O)[nH]2)CC1	-2.34	-4.3	-4.92	98.9%	99%	0.19	-1.2
CCOC(=O)CSc1nc(C)cc(Oc2ccc(=O)n(C)n2)n1	-17.4	-8.09	0.54	102%	97.5%	1.12	0.42

From PubChem BioAssay
